Test results as given in ChEMBL document CHEMBL1933058, “5-(2-amino-pyrimidin-4-yl)-1H-pyrrole and 2-(2-amino-pyrimidin-4-yl)-1,5,6,7-tetrahydro-pyrrolo[3,2-c]pyridin-4-one derivatives as new classes of selective and orally available Polo-like kinase 1 inhibitors” (Bioorg Med Chem Lett, 2012).
Calls of active or inactive are those of the source. The calls are words filed in the database; no cut-off is given here.

Experiments:
[1] = target: Serine/threonine-protein kinase PLK1 (Homo sapiens, UniProt P53350); experiment: Inhibition of PLK1
Chain of Serine/threonine-protein kinase PLK1 (P53350 whole entry): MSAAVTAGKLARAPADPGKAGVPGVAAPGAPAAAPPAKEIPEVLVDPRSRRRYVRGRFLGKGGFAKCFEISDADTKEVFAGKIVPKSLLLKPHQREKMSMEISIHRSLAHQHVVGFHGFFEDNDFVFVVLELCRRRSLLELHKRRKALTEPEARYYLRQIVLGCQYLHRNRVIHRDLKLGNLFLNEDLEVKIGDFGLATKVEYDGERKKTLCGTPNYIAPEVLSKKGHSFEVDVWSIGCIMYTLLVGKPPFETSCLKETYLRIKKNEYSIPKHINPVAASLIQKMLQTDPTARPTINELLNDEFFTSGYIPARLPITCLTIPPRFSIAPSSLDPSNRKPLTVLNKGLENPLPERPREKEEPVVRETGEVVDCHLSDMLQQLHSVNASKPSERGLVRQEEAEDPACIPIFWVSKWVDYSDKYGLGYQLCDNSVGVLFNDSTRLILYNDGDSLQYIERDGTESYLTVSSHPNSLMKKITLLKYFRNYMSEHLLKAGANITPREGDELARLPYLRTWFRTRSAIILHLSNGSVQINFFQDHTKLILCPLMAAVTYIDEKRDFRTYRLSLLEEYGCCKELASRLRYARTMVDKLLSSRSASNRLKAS

[2] = target: Serine/threonine-protein kinase PLK2 (Homo sapiens, UniProt Q9NYY3); experiment: Inhibition of PLK2
Chain of Serine/threonine-protein kinase PLK2 (Q9NYY3 whole entry): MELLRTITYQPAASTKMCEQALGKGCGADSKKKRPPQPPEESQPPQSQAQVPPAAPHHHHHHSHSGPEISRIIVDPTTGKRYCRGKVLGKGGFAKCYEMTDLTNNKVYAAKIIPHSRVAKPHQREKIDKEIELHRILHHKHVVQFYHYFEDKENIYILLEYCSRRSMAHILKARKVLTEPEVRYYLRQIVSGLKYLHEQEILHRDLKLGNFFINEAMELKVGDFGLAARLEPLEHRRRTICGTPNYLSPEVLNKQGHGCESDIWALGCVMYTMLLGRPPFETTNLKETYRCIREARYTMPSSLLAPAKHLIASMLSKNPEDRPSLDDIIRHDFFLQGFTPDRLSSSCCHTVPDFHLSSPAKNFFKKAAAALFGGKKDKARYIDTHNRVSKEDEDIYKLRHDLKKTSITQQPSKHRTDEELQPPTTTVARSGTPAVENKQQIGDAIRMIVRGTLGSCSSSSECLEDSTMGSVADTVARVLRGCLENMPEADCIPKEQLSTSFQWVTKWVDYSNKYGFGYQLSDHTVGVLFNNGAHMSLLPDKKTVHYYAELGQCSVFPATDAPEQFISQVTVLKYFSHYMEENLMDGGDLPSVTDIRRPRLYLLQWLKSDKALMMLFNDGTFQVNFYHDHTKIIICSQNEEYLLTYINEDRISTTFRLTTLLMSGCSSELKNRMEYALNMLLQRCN

[3] = target: Serine/threonine-protein kinase PLK3 (Homo sapiens, UniProt Q9H4B4); experiment: Inhibition of PLK3
Chain of Serine/threonine-protein kinase PLK3 (Q9H4B4 whole entry): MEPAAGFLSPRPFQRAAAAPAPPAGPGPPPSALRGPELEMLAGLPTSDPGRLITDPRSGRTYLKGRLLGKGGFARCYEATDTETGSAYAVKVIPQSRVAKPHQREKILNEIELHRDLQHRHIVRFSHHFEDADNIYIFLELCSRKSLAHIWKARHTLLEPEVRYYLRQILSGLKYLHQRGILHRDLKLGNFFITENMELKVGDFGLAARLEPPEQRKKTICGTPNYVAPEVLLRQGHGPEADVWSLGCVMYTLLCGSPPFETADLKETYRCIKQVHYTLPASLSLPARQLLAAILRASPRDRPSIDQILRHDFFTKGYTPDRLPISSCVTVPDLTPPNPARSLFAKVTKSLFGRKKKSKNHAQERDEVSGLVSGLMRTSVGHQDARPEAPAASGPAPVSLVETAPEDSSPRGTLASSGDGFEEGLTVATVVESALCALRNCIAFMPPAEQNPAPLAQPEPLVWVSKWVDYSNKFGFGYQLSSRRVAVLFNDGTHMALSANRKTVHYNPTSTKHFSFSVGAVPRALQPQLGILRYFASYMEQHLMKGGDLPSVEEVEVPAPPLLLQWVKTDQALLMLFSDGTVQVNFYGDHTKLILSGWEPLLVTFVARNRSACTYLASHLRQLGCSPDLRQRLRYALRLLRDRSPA

[4] = target: Cyclin-dependent kinase 2/cyclin A (Homo sapiens, UniProt P24941); experiment: Inhibition of CDK2/cyclin A; assay type: protein-complex assay
Aurora kinase A = target: T1, Aurora kinase A (Homo sapiens, UniProt O14965); experiment: Inhibition of Aurora-A
T1 sequence (O14965 whole entry): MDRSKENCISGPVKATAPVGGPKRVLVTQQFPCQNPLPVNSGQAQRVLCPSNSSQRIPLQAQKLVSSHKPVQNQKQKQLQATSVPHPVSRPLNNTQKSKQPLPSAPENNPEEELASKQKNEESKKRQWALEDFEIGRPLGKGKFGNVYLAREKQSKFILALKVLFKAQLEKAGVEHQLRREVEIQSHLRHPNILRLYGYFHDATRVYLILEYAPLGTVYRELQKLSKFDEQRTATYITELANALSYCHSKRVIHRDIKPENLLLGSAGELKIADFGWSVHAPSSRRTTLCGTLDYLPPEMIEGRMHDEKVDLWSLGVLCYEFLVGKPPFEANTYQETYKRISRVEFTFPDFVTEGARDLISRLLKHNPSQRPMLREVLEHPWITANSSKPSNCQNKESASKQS

A2780 [5] = experiment: Antiproliferative activity against human A2780 cells; assay type: functional, cell-based
A2780 [6] = experiment: Cell cycle arrest in human A2780 cells assessed as accumulation at G2/M phase at 0.05 to 5 uM after 24 hrs by FACS analysis; assay type: functional, cell-based
Method in brief: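 A2780 cells were exposed for 24 h to 0.05, 0.5 or 5 µM. Cell-cycle distribution was read by flow cytometry (FACS), scoring G2-M accumulation. Nocodazole-treated cells served as positive control.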

A2780 [7] = experiment: Cell cycle arrest in human A2780 cells assessed as increase of phospho Ser10 histone H3 level after 24 hrs by Western blotting analysis; assay type: functional, cell-based
Method in brief: (§1)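 A2780 cells were treated for 24 h at 0.05, 0.5 and 5 µM, with nocodazole as positive control. Lysates were immunoblotted for pSer10 histone H3, pThr199 nucleophosmin, cyclin B1, cyclin A, PARP cleavage and caspase 3 activation.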

A2780 [8] = experiment: Cell cycle arrest in human A2780 cells assessed as induction of phospho Thr199 nucleophosmin level after 24 hrs by Western blotting analysis; assay type: functional, cell-based; method in brief: as §1
A2780 [9] = experiment: Induction of apoptosis in human A2780 cells assessed as PARP cleavage at 5 uM after 24 hrs by Western blotting analysis; assay type: functional, cell-based; method in brief: as §1
A2780 [10] = experiment: Induction of apoptosis in human A2780 cells assessed as caspase3 activation at 5 uM after 24 hrs by Western blotting analysis; assay type: functional, cell-based; method in brief: as §1
A2780 [11] = experiment: Cell cycle arrest in human A2780 cells assessed as increase of phospho Ser10 histone H3 level at 0.05 to 5 uM after 1 hr by Western blotting analysis; assay type: functional, cell-based
Method in brief: (§2)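 A2780 cells got 1 h exposure at 0.05, 0.5 and 5 µM, with nocodazole-treated cells as comparator. Western blot was used to probe the PLK1 substrate marker pSer46 TCTP and the mitotic marker pSer10 histone H3.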

A2780 [12] = experiment: Cell cycle arrest in human A2780 cells assessed as reduction of phospho Ser46 TCTP level at 0.05 to 5 uM after 1 hr by Western blotting analysis; assay type: functional, cell-based; method in brief: as §2
[13] = AUC (0 to infinity) in Nu/Nu Balb Harlan mouse at 10 mg/kg, iv; assay type: ADME, organism-based; set-up: time infinity, dose 10 mg/kg, route intravenous; conditions: plasma
Method in brief: (§3)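 Male Balb Nu/Nu mice (Harlan) received a single 10 mg/kg intravenous dose, n = 3 animals per study. Vehicle was either trifluoroacetate salt in dextrose or free base in 50% PEG 400/glucosate, depending on compound. Parameters were reported as mean ± standard deviation.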

[14] = Clearance in Nu/Nu Balb Harlan mouse at 10 mg/kg, iv; assay type: ADME, organism-based; set-up: dose 10 mg/kg, route intravenous; conditions: in vivo; method in brief: as §3
[15] = Volume of distribution at steady state in Nu/Nu Balb Harlan mouse at 10 mg/kg, iv; assay type: ADME, organism-based; set-up: dose 10 mg/kg, route intravenous; conditions: in vivo, read-out: Vdss
[16] = Half life in Nu/Nu Balb Harlan mouse at 10 mg/kg, iv; assay type: ADME, organism-based; set-up: dose 10 mg/kg, route intravenous; conditions: in vivo; method in brief: as §3
[17] = Cmax in Nu/Nu Balb Harlan mouse at 10 mg/kg, po; assay type: ADME, organism-based; set-up: dose 10 mg/kg, route oral; conditions: in vivo
[18] = AUC (0 to infinity) in Nu/Nu Balb Harlan mouse at 10 mg/kg, po; assay type: ADME, organism-based; set-up: time infinity, dose 10 mg/kg, route oral; conditions: plasma
[19] = Terminal half life in Nu/Nu Balb Harlan mouse at 10 mg/kg, po; assay type: ADME, organism-based; set-up: dose 10 mg/kg, route oral; conditions: in vivo, read-out: beta t1/2 (converted)
[20] = Oral bioavailability in Nu/Nu Balb Harlan mouse at 10 mg/kg; assay type: ADME, organism-based; conditions: in vivo

Row | IC50 [1] | IC50 [2] | IC50 [3] | IC50 [4] | IC50 (Aurora kinase A) | IC50 (A2780 [5]) | SMILES | further results
1 | 0.028 µM | > 10 µM | > 10 µM | > 10 µM | > 10 µM | 0.062 µM | CN1CCN(c2ccc(OC(F)(F)F)c(Nc3nccc(-c4cc5c(n4CC(F)(F)F)CCNC5=O)n3)c2)CC1 | –
2 | > 10 µM | > 10 µM | > 10 µM | > 10 µM | > 10 µM | 4.51 µM | Cn1cc(C(N)=O)cc1-c1ccnc(Nc2cc(N3CCN(C(=O)OC(C)(C)C)CC3)ccc2OC(F)(F)F)n1 | –
3 | – | – | – | – | – | – | CN1CCN(c2ccc(OC(F)(F)F)c(Nc3nccc(-c4cc(C(N)=O)cn4C)n3)c2)CC1 | Activity (A2780 [6]): Active; Activity (A2780 [7]): Dose-dependent effect; Activity (A2780 [8]): Dose-dependent effect; Activity (A2780 [9]): Active; Activity (A2780 [10]): Active; Activity (A2780 [11]): Active; Activity (A2780 [12]): Active
4 | 0.018 µM | > 10 µM | > 10 µM | > 10 µM | > 10 µM | 0.109 µM | CN1CCN(c2ccc(OC(F)(F)F)c(Nc3nccc(-c4cc(C(N)=O)cn4CC(F)(F)F)n3)c2)CC1 | –
5 | 1.13 µM | – | – | 0.219 µM | > 10 µM | 1.53 µM | Nc1nccc(-c2cc3c([nH]2)CCNC3=O)n1 | –
6 | 0.018 µM | > 10 µM | > 10 µM | > 10 µM | > 10 µM | 0.61 µM | Cn1cc(C(N)=O)cc1-c1ccnc(Nc2cc(N3CCNCC3)ccc2OC(F)(F)F)n1 | –
7 | – | – | – | – | – | – | CN1CCN(c2ccc(OC(F)(F)F)c(Nc3nccc(-c4cc(C(N)=O)cn4C)n3)c2)CC1.O=C(O)C(F)(F)F | AUC(0-inf) [13]: 5.41 µM·h; clearance [14]: 74.7 mL/min/kg; Vd [15]: 2.5 L/kg; half-life [16]: 0.65 h; Cmax [17]: 760 nM; AUC(0-inf) [18]: 1.92 µM·h; half-life [19]: 1.7 h; bioavailability [20]: 36%
